This is a sample that favours compounds with a hit; in the whole collection about 2.5% have one here.
Arr AP2 block = blocks beta-arrestin peptide binding to AP2 adaptin | FITC-arrestin peptide / GST-AP2 beads, flow cytometry; AP2 beta2 appendage carries R879A mutation | inhibition, % at 10 µM | 340,000 tested, 0.31% active | AID 504490;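 active = inhibition above a set limit, near 3 SD of compounds lacking own fluorescence, cut at about 54% in these data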;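 note: plate controls were DMSO wells for no effect and 5 µM unlabelled arrestin peptide for full effect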
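Assay system: GST-AP2 R879A bound to glutathione beads, E. coli-expressed; Medium: PBS with 0.05% Tween 20 and 0.1% BSA; Also added: fluorescein-tagged arrestin peptide at 50 nM final; Timing: 12 min plus 1 h, RT; Measured by: flow cytometry, FL1 (488/535 nm); Evaluation: percent drop in bead-associated FITC signal.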
MBD2 inh = inhibitors of human MBD2 binding to methylated oligonucleotide; Q9UBB5; 370,000 tested, 0.31% active; AID 686964; TR-FRET; inhibition, % at 4.4 µM; in the data active = inhibition above about 13%
UHRF1 MBD2 ctr = UHRF1 methyl-DNA binding inhibition. UHRF1 binding to methylated oligo, TR-FRET. Q96T88. AID 687016. 370,000 tested, 0.75% active. inhibition, % at 4.4 µM; in the data active = inhibition above about 21%;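 note: UHRF1 SRA domain binding a hemimethylated CpG hairpin DNA probe; 0% = median of test compound wells and 100% = reference inhibitor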
Rin1-Abl PPI inh = inhibitors of human Rin1-Abl protein interaction. P00519+Q13671. TR-FRET Rin1/Abl binding, biochemical. inhibition, % at 7.35 µM. 360,000 tested, 0.4% active. AID 588664; in the data active = inhibition above about 5%, passing the limit was not always enough
ABHD5 PLIN5 PPI = blocks binding of human ABHD5 to perilipin-5; Split G. princeps luciferase complementation, luminescence, 4 h; inhibition, % at 4 µM; 360,000 tested, 0.78% active;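 active = inhibition above the mean inhibition across every tested compound plus 3 SD, cut at about 22% in these data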;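 note: 0% = DMSO only wells and the 100% control is not disclosed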
B2AR ag = activates human beta-2 adrenergic receptor causing internalization. P07550. Am2.2-beta2AR cells, FAP receptor internalization, flow cytometry. response, % (concentration not given with the values). 340,000 tested, 0.43% active. AID 504454;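 active = response above a set limit, near 3 SD of response in nonfluorescent compounds, cut at about 42% in these data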
Target sequence (P07550 whole entry, looked up): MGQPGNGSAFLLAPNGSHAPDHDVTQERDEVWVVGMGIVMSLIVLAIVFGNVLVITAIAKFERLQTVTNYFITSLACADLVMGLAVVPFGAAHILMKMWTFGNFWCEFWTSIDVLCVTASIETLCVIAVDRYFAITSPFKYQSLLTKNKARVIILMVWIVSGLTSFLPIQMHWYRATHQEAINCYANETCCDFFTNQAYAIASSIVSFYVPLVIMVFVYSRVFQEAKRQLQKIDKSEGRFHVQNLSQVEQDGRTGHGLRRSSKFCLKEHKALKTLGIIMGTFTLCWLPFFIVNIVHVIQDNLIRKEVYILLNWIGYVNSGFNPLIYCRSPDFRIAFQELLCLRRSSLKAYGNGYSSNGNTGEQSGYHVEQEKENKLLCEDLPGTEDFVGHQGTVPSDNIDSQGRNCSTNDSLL
ABHD5 PLIN5 conf = ABHD5-PLIN5 interaction inhibition, confirmed. shares compounds with ABHD5 PLIN5 PPI. biochemical ABHD5-PLIN5 interaction, luminescence. inhibition, % at 4 µM. 2,200 tested, 67% active. AID 651612; in the data active = inhibition above about 23%;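 note: 0% = DMSO vehicle wells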
HNF4 split-luc = counter-screen for ABHD5-PLIN5 inhibitors: HNF4 split-luciferase | shares compounds with ABHD5 PLIN5 PPI | HNF4 dimerization, luminescence, biochemical | inhibition, % at 4 µM | 2,200 tested, 77% active;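 active = mean inhibition across replicate wells exceeding the computed hit threshold, cut at about 13% in these data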;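 note: light from luciferase halves that rejoin when HNF4 fusion proteins dimerize; 0% = DMSO only wells and the 100% control is not given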
* hit, by the source's call; . = not tested or not shown.

SMILES	Arr AP2 block	MBD2 inh	UHRF1 MBD2 ctr	Rin1-Abl PPI inh	ABHD5 PLIN5 PPI	B2AR ag	ABHD5 PLIN5 conf	HNF4 split-luc
Cc1cccc(C(=O)Nc2ccc(C(=O)/C=C/c3cccnc3)cc2)c1	9	0	0	-1	68*	80*	102*	102*
COC(=O)c1ccc2c(c1)C(C)(C)C(/C=C/c1ccccc1O)=[N+]2C	-3	2	-8	-4	64*	62*	98*	95*
CC(C)(C)OC(=O)NC(Cc1ccccc1)C(=O)NCCCC(=O)O (stereo not drawn)	-6	0	-3	0	-4	0	.	.
Nn1c(SCC(=O)NC2CCCCC2)nnc1-c1cc(-c2ccc(Cl)cc2)n[nH]1	.	3	-6	.	.	.	.	.
Cc1ccc(-c2csc3nc(C)n(-n4c(C)ccc4C)c(=O)c23)o1	2	-6	-1	-1	52*	8	25*	54*
COc1cc(N)c(C(=O)c2nccc3cc(OC)c(OC)cc23)cc1OC	39	0	4	-4	-7	-4	.	.
CC(=O)c1cc(C)c(OC(=O)c2ccccc2)c(C)c1	17	2	2	4	2	11	.	.
CC(C)n1c(=NC(=O)c2ccco2)c(C#N)cc2c(=O)n3ccccc3cc21	13	-5	-8	-10	27*	6	29*	54*
COC(=O)c1ccccc1S(=O)(=O)N(Cc1ccco1)Cc1cc2cc(OC)ccc2[nH]c1=O	12	-3	-3	1	18	6	.	.
O=C(c1ccc2c(c1)[nH]c(=S)n1c3ccccc3nc21)N1CCN(c2cccc(Cl)c2)CC1	-16	2	0	-6	-1	6	.	.
COc1cc(OC)c(/C=C2\C(=O)Nc3ccccc32)c(OC)c1	.	-1	-3	.	.	.	.	.
CC(C)Cc1ccc(CN2CCCC(NC(=O)CCN3CCCCC3=O)C2)cc1 (stereo not drawn)	20	-4	0	1	-8	-8	.	.
N#Cc1ccccc1OCc1cn(CC(=O)c2ccc(O)cc2)nn1	5	13	22*	0	31*	-4	66*	39*
NC(=O)C1=C(c2ccccc2)c2ccccc2C1=O	35	-2	-1	7	74*	14	93*	94*
OC(c1ccccc1)(c1ccccc1)C1CCN(CCCOc2ccc(Br)cc2)CC1	.	0	3	.	.	.	.	.
COC(=O)[C@@H](CC(C)C)CP(=O)(OC)[C@@H](C)NC(=O)OCc1ccccc1 (stereo partly drawn)	.	-1	0	.	.	.	.	.
CCOC(=O)c1nn(-c2ccccc2)c(=O)c2c(N)scc12	-4	-3	0	-5	25*	-1	-23	95*
O=C(C=Cc1ccccc1F)c1ccccc1	.	1	-1	-1	69*	.	87*	79*
O=C(/C=C/c1ccccc1)c1ccc2c(c1)OCCCCO2	-3	6	4	1	24*	7	53*	43*
COc1cc(C(=S)N2CCOCC2)ccc1OS(=O)(=O)c1ccccc1[N+](=O)[O-]	.	-3	-3	2	6	5	.	.
COc1ccc2c(c1)CO[C@H]([C@H](O)COC(C)=O)[C@H]2/C=C/c1ccccc1	.	3	1	.	.	.	.	.
O=C1OC(/C(=C\Nc2cc(Cl)ccc2O)[N+](=O)[O-])c2ccccc21 (stereo not drawn)	0	-14	-14	2	62*	0	15	50*
C=CCn1c(O)c(C2=c3ccccc3=NC2=O)c2ccccc21	-2	2	1	4	90*	-2	85*	107*
NC(=S)N/N=C\c1c2ccccc2cc2ccccc12	18	-3	-10	-2	-3	10	.	.
O=C(OC12CCCN(C1)/C(=C/c1cccc(Cl)c1)C2)c1ccc(Cl)cc1 (stereo not drawn)	.	-2	5	.	.	.	.	.
CC(C)C(=O)N1CC[C@H]2[C@H](CCCN2Cc2ccccc2)C1	.	3	-3	.	.	.	.	.

Screens (PubChem)
